Measurements from ChEMBL document CHEMBL3259611, “Suppression of inflammatory responses by handelin, a guaianolide dimer from Chrysanthemum boreale, via downregulation of NF-κB signaling and pro-inflammatory cytokine production” (J Nat Prod, 2014).
Active and inactive are the calls of the source. The rule behind the calls is not given here.

Experiments:
RAW264.7 [1] = test: Antiinflammatory activity in mouse RAW264.7 cells assessed as inhibition of LPS-induced nitric oxide production administered 30 mins prior to LPS challenge measured after 20 hrs by Griess assay; format: functional, cell-based
In short: (§1)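 RAW 264.7 cells at 3 × 10^5 cells/mL in phenol red-free 10% FBS DMEM, pretreated for 30 min, then given 1 μg/mL LPS for 20 h. Nitrite in the medium was read by Griess reaction at 540 nm against a sodium nitrite standard curve. % inhibition was calculated versus vehicle control, and IC50 by nonlinear regression. Mean ± SD of triplicates.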

RAW264.7 [2] = test: Antiinflammatory activity in mouse RAW264.7 cells assessed as inhibition of LPS-induced nitric oxide production at 20 uM administered 30 mins prior to LPS challenge measured after 20 hrs by Griess assay relative to control; format: functional; in short: as §1
[3] = target: Transcription factor p65 (Mus musculus) (UniProt Q04207); test: Inhibition of LPS-induced NF-kappaB p65 binding to DNA in mouse RAW264.7 cells at 10 to 40 uM after 1.5 hrs by spectrophotometry; format: cell-based
Transcription factor p65 (Mus musculus), sequence (Q04207 whole entry): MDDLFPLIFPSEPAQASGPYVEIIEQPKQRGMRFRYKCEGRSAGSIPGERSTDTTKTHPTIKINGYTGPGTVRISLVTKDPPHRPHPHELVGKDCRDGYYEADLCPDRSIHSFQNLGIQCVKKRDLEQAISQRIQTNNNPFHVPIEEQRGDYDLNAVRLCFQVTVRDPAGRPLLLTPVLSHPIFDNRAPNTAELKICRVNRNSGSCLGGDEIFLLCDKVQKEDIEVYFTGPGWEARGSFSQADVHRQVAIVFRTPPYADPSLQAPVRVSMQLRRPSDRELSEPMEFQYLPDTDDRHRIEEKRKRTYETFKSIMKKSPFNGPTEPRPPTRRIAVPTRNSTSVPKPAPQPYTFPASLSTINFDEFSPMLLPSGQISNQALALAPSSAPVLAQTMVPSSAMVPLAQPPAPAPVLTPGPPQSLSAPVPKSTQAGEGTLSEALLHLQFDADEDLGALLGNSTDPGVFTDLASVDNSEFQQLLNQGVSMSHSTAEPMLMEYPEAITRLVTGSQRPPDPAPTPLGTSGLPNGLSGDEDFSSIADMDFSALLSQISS

RAW264.7 [4] = test: Antiinflammatory activity in mouse RAW264.7 cells assessed as inhibition LPS-induced miR-155 mRNA expression after 8 hrs by RT-PCR analysis; format: functional, cell-based
In short: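 LPS-stimulated RAW 264.7 cells, with or without compound, for 8 h. miR-155 measured by TaqMan qRT-PCR on 10 ng RNA, with stem-loop primer RT at 16 °C 30 min, 42 °C 30 min, 85 °C 5 min. Expression given as a ratio to β-actin. Mean ± SD of triplicates.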

RAW264.7 [5] = test: Antiinflammatory activity in mouse RAW264.7 cells assessed as inhibition of LPS-induced iNOS protein expression at 20 uM after 16 hrs by Western blotting analysis relative to control; format: functional
In short: (§2)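 RAW 264.7 cells given LPS (1 μg/mL) with or without compound for 16 h. Cell lysates were Western blotted for iNOS and COX-2 (6−15% SDS-PAGE, PVDF, ECL detection). Performed in triplicate.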

RAW264.7 [6] = test: Antiinflammatory activity in mouse RAW264.7 cells assessed as inhibition of LPS-induced COX2 protein expression at 10 uM after 16 hrs by Western blotting analysis relative to control; format: functional; in short: as §2
RAW264.7 [7] = test: Antiinflammatory activity in mouse RAW264.7 cells assessed as inhibition of LPS-induced COX2 mRNA expression at 20 uM after 5 hrs by RT-PCR analysis relative to control; format: functional
In short: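 RAW 264.7 cells exposed to 1 μg/mL LPS with or without compound for 5 h. Total RNA was analysed by RT-PCR: 25−30 cycles with annealing at 55 °C. Products were separated on 2% agarose gel with SYBR-Safe staining. Experiments in triplicate.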

[8] = target: T1, Nuclear factor NF-kappa-B p105 subunit (Mus musculus) (UniProt P25799); test: Inhibition of LPS-induced NFkappaB P50 protein nuclear translocation in mouse RAW264.7 cells at 20 uM after 30 mins by Western blotting analysis relative to control; format: cell-based
T1 sequence (whole entry): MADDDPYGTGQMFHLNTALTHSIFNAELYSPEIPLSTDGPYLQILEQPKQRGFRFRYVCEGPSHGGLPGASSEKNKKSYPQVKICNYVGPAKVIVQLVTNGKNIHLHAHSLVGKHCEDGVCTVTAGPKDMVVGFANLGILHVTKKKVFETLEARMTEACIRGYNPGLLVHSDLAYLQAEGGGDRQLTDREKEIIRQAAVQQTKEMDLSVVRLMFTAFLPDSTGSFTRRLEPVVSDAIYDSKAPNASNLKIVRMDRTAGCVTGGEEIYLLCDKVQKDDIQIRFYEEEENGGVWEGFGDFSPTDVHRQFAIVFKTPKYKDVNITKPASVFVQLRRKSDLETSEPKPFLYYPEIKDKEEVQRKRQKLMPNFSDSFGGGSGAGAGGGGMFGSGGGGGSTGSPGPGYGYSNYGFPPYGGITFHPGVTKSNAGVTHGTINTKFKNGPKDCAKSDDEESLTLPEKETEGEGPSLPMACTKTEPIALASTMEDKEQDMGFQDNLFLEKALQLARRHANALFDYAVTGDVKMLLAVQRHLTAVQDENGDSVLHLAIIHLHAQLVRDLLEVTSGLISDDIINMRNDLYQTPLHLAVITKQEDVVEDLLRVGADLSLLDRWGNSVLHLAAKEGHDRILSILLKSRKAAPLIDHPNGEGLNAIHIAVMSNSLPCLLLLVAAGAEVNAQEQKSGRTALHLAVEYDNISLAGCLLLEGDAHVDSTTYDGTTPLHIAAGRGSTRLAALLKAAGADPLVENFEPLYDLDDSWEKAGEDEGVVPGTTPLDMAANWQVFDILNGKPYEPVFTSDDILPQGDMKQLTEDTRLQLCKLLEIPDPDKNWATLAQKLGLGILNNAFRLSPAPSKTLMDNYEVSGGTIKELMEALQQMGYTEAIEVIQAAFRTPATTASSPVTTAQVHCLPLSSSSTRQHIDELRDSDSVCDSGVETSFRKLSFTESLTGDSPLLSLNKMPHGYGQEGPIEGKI
In short: (§3)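 Macrophages were exposed to compound for 30 min before LPS stimulation, with proteins extracted 30 min later. Nuclear extracts were prepared in Tris/KCl/NP-40 lysis buffer, then 420 mM NaCl buffer, and the cytosolic fraction was kept for IκB-α. Western blot on PVDF with ECL detection. Tests in triplicate; representative of three separate experiments.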

[9] = target: Transcription factor p65 (Mus musculus) (UniProt Q04207); test: Inhibition of LPS-induced NFkappaB P65 protein nuclear translocation in mouse RAW264.7 cells at 20 uM after 30 mins by Western blotting analysis relative to control; format: cell-based; in short: as §3
RAW264.7 [10] = test: Inhibition of LPS-induced NFkappaB transcriptional activity in mouse RAW264.7 cells assessed as reduction of phosphorylated IkappaB-alpha level at 20 uM after 30 mins by Western blotting analysis relative to control; format: cell-based; in short: as §3
[11] = target: T1, Nuclear factor NF-kappa-B p105 subunit (Mus musculus); test: Inhibition of LPS-induced NF-kappaB p50 binding to DNA in mouse RAW264.7 cells at 10 to 40 uM after 1.5 hrs by spectrophotometry in presence of mutant oligonucleotide; format: cell-based
RAW264.7 [12] = test: Antiinflammatory activity in mouse RAW264.7 cells assessed as inhibition LPS-induced TNF-alpha protein expression at 40 uM after 4 hrs by Western blotting analysis relative to control; format: functional
RAW264.7 [13] = test: Antiinflammatory activity in mouse RAW264.7 cells assessed as inhibition LPS-induced IL-1beta protein expression at 40 uM after 4 hrs by Western blotting analysis; format: functional
In short: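 RAW 264.7 cells stimulated with LPS (1 μg/mL) with or without compound for 4 h. Lysates were resolved by 6−15% SDS-PAGE and blotted to PVDF. Blocked in 5% milk/PBST, primary antibody overnight at 4 °C, secondary antibody 2 h, detected by ECL. Triplicate, representative of three experiments.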

RAW264.7 [14] = test: Antiinflammatory activity in mouse RAW264.7 cells assessed as inhibition of LPS-induced COX2 protein expression after 16 hrs by Western blotting analysis

C=C1C(=O)O[C@@H]2[C@@H]3[C@@]4(C=C[C@@]3(C)[C@]3(C4)C(=O)O[C@@H]4[C@H]5C(C)=CC[C@H]5[C@](C)(O)C[C@H](OC(C)=O)[C@H]43)[C@](C)(O)CC[C@@H]12
IC50 (RAW264.7 [1]): 6.7 µM
inhibition (RAW264.7 [1]): Dose-dependent effect
inhibition (INH) (RAW264.7 [2]): >84%
inhibition [3]: Active
inhibition (RAW264.7 [4]): Active
fold change (FC) (RAW264.7 [5]): 0.29
fold change (FC) (RAW264.7 [6]): 0.52
fold change (FC) (RAW264.7 [7]): 0.58
fold change (FC) [8]: 0.21
fold change (FC) [9]: 0.63
fold change (FC) (RAW264.7 [10]): 0.55
inhibition [11]: Active
fold change (FC) (RAW264.7 [12]): 0.56
fold change (FC) (RAW264.7 [13]): 0.65
inhibition (RAW264.7 [14]): Dose-dependent effect
